From ChEMBL document CHEMBL1144104, “Antimicrobial and antitumor activities of mycosporulone” (J Nat Prod, 1999)
Converted amounts (≈) assume the structure as drawn.

Experiments:
MDA-MB-231 = assay: Cytotoxicity against human MDA-MB-231 cells after 5 days by MTT assay; assay type: functional; details: MDA-MB-231, 120 h, read-out: LD50 (the source's name)
Summary of the method: (§1)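 Inhibition of tumour cells (human MDA-MB 231 clonogenic cells, human prostatic adenocarcinoma PC3 and murine leukemia L-1210) was read by Mossmann-derived MTT colorimetric method. Taxol and doxorubicin were run as references.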

PC-3 = assay: Cytotoxicity against human PC-3 cells after 5 days by MTT assay; assay type: functional; details: PC-3, 120 h, read-out: LD50 (the source's name); summary of the method: as §1
L1210 = assay: Cytotoxicity against mouse L1210 cells after 5 days by MTT assay; assay type: functional; details: L1210, 120 h, read-out: LD50 (the source's name); summary of the method: as §1
Candida tropicalis = assay: Antifungal activity against amphotericin-resistant Candida tropicalis after 24 to 72 hrs by disk diffusion method; assay type: functional
Summary of the method: (§2)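 Yeasts grown on yeast extract 10 g, peptone 20 g and glucose 15 g per litre, pH 6.0, solidified with 1.5% agar and autoclaved 120 °C for 20 min. Cellulose-disk diffusion assay, with inhibition zone diameters recorded after 24-72 h of incubation, depending on the strain.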

Cryptococcus neoformans = assay: Antifungal activity against Cryptococcus neoformans 1 after 24 to 72 hrs by disk diffusion method; assay type: functional; summary of the method: as §2
Nakaseomyces glabratus = assay: Antifungal activity against Candida glabrata after 24 to 72 hrs by disk diffusion method; assay type: functional; summary of the method: as §2
Staphylococcus aureus [1] = assay: Antibacterial activity against Staphylococcus aureus after 24 to 72 hrs by disk diffusion method; assay type: functional
Summary of the method: (§3)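 Paper-disk diffusion on agar plates. Cellulose disks carry crude EtOAc extract of the fungal culture filtrate; the extract is dried, then redissolved in 3 mL EtOAc. Inhibition zone diameters are read after 24-72 h of incubation, with the time depending on the target organism.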

Enterococcus faecalis = assay: Antibacterial activity against Streptococcus faecalis after 24 to 72 hrs by disk diffusion method; assay type: functional; summary of the method: as §3
Escherichia coli = assay: Antibacterial activity against Escherichia coli after 24 to 72 hrs by disk diffusion method; assay type: functional; summary of the method: as §3
Staphylococcus aureus [2] = assay: Antibacterial activity against penicillin-resistant Staphylococcus aureus after 24 to 72 hrs by disk diffusion method; assay type: functional
Summary of the method: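 Cellulose-disk agar diffusion; growth medium includes soya phytone 5 g and NaCl 5 g per litre distilled water, pH 7.2, with 1.5% agar, autoclaved 120 °C for 20 min. Inhibition zone diameters read after 24-72 h of incubation, depending on the target organism.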

Pseudomonas aeruginosa = assay: Antibacterial activity against Pseudomonas aeruginosa after 24 to 72 hrs by disk diffusion method; assay type: functional; summary of the method: as §3
[3] = Cytotoxicity against human MRC5 cells after 5 days by MTT assay; assay type: cell-based; details: read-out: LD50
Summary of the method: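 Human lung fibroblast MRC5 (nontumor) line in 96-well plates; modified Mossmann MTT colorimetric micromethod; compound tested up to a maximal concentration of 100 µg/mL.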

| Compound | CC50 (MDA-MB-231) [µg/mL] | CC50 (PC-3) [µg/mL] | CC50 (L1210) [µg/mL] | MIC (Candida tropicalis) [µg/mL] | MIC (Cryptococcus neoformans) [µg/mL] | MIC (Nakaseomyces glabratus) [µg/mL] | MIC (Staphylococcus aureus [1]) [µg/mL] | MIC (Enterococcus faecalis) [µg/mL] | MIC (Escherichia coli) [µg/mL] | MIC (Staphylococcus aureus [2]) [µg/mL] | MIC (Pseudomonas aeruginosa) [µg/mL] | CC50 at 120 h [3] [µg/mL] |
| --- | --- | --- | --- | --- | --- | --- | --- | --- | --- | --- | --- | --- |
| CC(=O)O[C@H]1C(=O)[C@@]2(C)[C@H]([C@H](OC(=O)c3ccccc3)[C@]3(O)C[C@H](OC(=O)[C@H](O)[C@@H](NC(=O)c4ccccc4)c4ccccc4)C(C)=C1C3(C)C)[C@]1(OC(C)=O)CO[C@@H]1C[C@@H]2O [PACLITAXEL] | 0.003 (≈ 0.00351 µM) | 0.0027 (≈ 0.00316 µM) | 0.014 (≈ 0.0164 µM) | – | – | – | – | – | – | – | – | – |
| NYSTATIN | – | – | – | 14 | 14 | 28 | – | – | – | – | – | – |
| COc1cccc2c1C(=O)c1c(O)c3c(c(O)c1C2=O)C[C@@](O)(C(=O)CO)C[C@@H]3O[C@H]1C[C@H](N)[C@H](O)[C@H](C)O1 [DOXORUBICIN] | 0.09 (≈ 0.166 µM) | 0.19 (≈ 0.35 µM) | 0.02 (≈ 0.0368 µM) | – | – | – | – | – | – | – | – | – |
| CN[C@@H]1[C@H](O[C@H]2[C@H](O[C@H]3[C@H](O)[C@@H](O)[C@H](N=C(N)N)[C@@H](O)[C@@H]3N=C(N)N)O[C@@H](C)[C@]2(O)C=O)O[C@@H](CO)[C@H](O)[C@H]1O [STREPTOMYCIN] | – | – | – | – | – | – | 420 (≈ 722 µM) | 420 (≈ 722 µM) | 28 (≈ 48.1 µM) | 14 (≈ 24.1 µM) | 140 (≈ 241 µM) | – |
| C[C@@H]1[C@H](O)[C@@H](C)/C=C/C=C/C=C/C=C/C=C/C=C/C=C/[C@H](O[C@@H]2O[C@H](C)[C@@H](O)[C@H](N)[C@@H]2O)C[C@@H]2O[C@](O)(C[C@@H](O)C[C@@H](O)[C@H](O)CC[C@@H](O)C[C@@H](O)CC(=O)O[C@H]1C)C[C@H](O)[C@H]2C(=O)O [AMPHOTERICIN B] | – | – | – | > 560 | 140 (≈ 152 µM) | 140 (≈ 152 µM) | – | – | – | – | – | – |
| C=C1OC(=O)[C@]2(C1=O)[C@H](C)C=CC(=O)[C@H]2O [MYCOSPORULONE] | 7.7 (≈ 34.7 µM) | 2.6 (≈ 11.7 µM) | 0.3 (≈ 1.35 µM) | 14 (≈ 63 µM) | 280 (≈ 1260 µM) | 420 (≈ 1890 µM) | 420 (≈ 1890 µM) | 280 (≈ 1260 µM) | 14 (≈ 63 µM) | 14 (≈ 63 µM) | 14 (≈ 63 µM) | > 100 |
| CC(=O)N1CCN(c2ccc(OCC3COC(Cn4ccnc4)(c4ccc(Cl)cc4Cl)O3)cc2)CC1 (configuration not stated) [KETOCONAZOLE] | – | – | – | 140 (≈ 263 µM) | 56 (≈ 105 µM) | 14 (≈ 26.3 µM) | – | – | – | – | – | – |
| CC1(C)S[C@@H]2[C@H](NC(=O)Cc3ccccc3)C(=O)N2[C@H]1C(=O)O [PENICILLIN G] | – | – | – | – | – | – | 14 (≈ 41.9 µM) | 14 (≈ 41.9 µM) | 560 (≈ 1670 µM) | 560 (≈ 1670 µM) | 560 (≈ 1670 µM) | – |
| NC[C@H]1O[C@H](O[C@H]2[C@H](O)[C@@H](O[C@H]3O[C@H](CO)[C@@H](O)[C@H](N)[C@H]3O)[C@H](N)C[C@@H]2N)[C@H](O)[C@@H](O)[C@@H]1O [KANAMYCIN] | – | – | – | – | – | – | 140 (≈ 289 µM) | 560 (≈ 1160 µM) | 28 (≈ 57.8 µM) | 14 (≈ 28.9 µM) | 140 (≈ 289 µM) | – |
